Test results taken from ChEMBL document CHEMBL4007452, “Discovery of an Orally Selective Inhibitor of Signal Transducer and Activator of Transcription 3 Using Advanced Multiple Ligand Simultaneous Docking” (J Med Chem, 2017).
The source made the active and inactive calls. The rule behind the calls is not given here.

Columns and labels:
[1] = Selectivity ratio of IC50 for human MCF-10A cells to IC50 for human MDA-MB-231 cells
Summary of the method: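 MTT viability assay. MCF-10A was grown in RPMI-1640 and MDA-MB-231 in DMEM, each with 10% FBS. Cells were seeded at 3000 per well and left 24 h at 37 °C. Compound was then added in triplicate with 10% FBS, at 0.1-10 µM for the cancer cells and 3.125-400 µM for MCF-10A. Absorbance was read at 595 nm. The ratio is IC50 for MCF-10A over IC50 for MDA-MB-231.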

[2] = AUC (0 to infinity) in Sprague-Dawley rat plasma at 10 mg/kg, po measured after 24 hrs by UPLC analysis; type: ADME, organism-based; parameters: dose 10 mg/kg, route oral, time infinity
Summary of the method: (§1)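 Rat plasma sampled from 2 min to 24 h after a single i.v. (1 mg/kg) or p.o. (10 mg/kg) dose. Parameters were derived from the concentration-time profiles. The bioanalytical method was validated to FDA guidelines for selectivity, linearity, LLOQ, accuracy, precision, recovery, matrix effect and stability.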

MDA-MB-231 [3] = assay: Induction of apoptosis in human MDA-MB-231 cells assessed as increase in cleaved caspase level at 2.5 to 5 uM after 12 hrs by immunoblot analysis; type: functional, cell-based
Summary of the method: (§2)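 MDA-MB-231 cells at 60–80% confluence were treated 12 h with 10% FBS at 2.5-10 µM or 2.5-5 µM, against a DMSO control. Whole-cell lysates were immunoblotted, with bands quantified as percent of control.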

[4] = target: T1, Signal transducer and activator of transcription 5A (Homo sapiens) (UniProt P42229); assay: Inhibition of STAT5 dimerization in human MDA-MB-231 cells assessed as inhibition of STAT5-STAT5 DNA binding activity at 5 uM after 24 hrs by EMSA; type: cell-based
T1 sequence (whole entry): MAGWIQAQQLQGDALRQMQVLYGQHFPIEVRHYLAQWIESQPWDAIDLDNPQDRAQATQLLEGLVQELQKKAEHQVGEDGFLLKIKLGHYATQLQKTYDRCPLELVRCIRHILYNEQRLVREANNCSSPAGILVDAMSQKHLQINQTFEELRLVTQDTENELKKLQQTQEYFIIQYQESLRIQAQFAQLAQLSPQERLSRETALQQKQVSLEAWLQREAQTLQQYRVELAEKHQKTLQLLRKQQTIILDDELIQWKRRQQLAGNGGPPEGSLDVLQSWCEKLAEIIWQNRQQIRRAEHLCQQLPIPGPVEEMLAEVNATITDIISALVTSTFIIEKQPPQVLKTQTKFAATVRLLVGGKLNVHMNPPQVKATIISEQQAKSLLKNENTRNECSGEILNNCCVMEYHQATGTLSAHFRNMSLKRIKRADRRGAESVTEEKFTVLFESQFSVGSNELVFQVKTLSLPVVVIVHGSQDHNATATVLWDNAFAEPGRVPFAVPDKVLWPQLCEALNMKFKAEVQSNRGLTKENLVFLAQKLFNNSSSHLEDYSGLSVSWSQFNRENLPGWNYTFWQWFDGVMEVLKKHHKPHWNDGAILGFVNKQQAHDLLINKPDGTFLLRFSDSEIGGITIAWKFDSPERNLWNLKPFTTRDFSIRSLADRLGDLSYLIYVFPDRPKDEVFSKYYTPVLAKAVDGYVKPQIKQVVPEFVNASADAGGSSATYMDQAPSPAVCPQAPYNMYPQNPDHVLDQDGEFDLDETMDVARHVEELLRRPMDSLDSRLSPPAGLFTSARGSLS
Summary of the method: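 MDA-MB-231 cells were treated at 5 µM for 0-24 h before nuclear extract preparation. Extracts were incubated with biotin-labeled probe for 30 min at room temperature, then analysed by EMSA.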

[5] = MRT (0 to infinity) in Sprague-Dawley rat plasma at 10 mg/kg, po measured after 24 hrs by UPLC analysis; type: ADME, organism-based; summary of the method: as §1
[6] = target: Epidermal growth factor receptor (Homo sapiens) (UniProt P00533); assay: Inhibition of EGFR in human UW426 cells assessed as reduction in p-ERK1/2 (T202/Y204) level at 1 to 2.5 uM after 24 hrs by immunoblot analysis; type: cell-based
Summary of the method: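 UW426 cells at 60–80% confluence were treated 24 h at 1-2.5 µM with 10% FBS, against a DMSO control, then immunoblotted.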

MDA-MB-231 [7] = assay: Induction of SHP-1 expression in human MDA-MB-231 cells at 2.5 to 10 uM after 12 hrs by immunoblot analysis; type: functional, cell-based; summary of the method: as §2
[8] = target: T2, Signal transducer and activator of transcription 1-alpha/beta (Homo sapiens) (UniProt P42224); assay: Inhibition of STAT1 in human MDA-MB-231 cells assessed as reduction in IFN-gamma-induced STAT1 phosphorylation at 2.5 to 5 uM preincubated for 2 hrs followed by IFN-gamma stimulation measured after 30 mins by Western blot analysis; type: cell-based
T2 sequence (whole entry): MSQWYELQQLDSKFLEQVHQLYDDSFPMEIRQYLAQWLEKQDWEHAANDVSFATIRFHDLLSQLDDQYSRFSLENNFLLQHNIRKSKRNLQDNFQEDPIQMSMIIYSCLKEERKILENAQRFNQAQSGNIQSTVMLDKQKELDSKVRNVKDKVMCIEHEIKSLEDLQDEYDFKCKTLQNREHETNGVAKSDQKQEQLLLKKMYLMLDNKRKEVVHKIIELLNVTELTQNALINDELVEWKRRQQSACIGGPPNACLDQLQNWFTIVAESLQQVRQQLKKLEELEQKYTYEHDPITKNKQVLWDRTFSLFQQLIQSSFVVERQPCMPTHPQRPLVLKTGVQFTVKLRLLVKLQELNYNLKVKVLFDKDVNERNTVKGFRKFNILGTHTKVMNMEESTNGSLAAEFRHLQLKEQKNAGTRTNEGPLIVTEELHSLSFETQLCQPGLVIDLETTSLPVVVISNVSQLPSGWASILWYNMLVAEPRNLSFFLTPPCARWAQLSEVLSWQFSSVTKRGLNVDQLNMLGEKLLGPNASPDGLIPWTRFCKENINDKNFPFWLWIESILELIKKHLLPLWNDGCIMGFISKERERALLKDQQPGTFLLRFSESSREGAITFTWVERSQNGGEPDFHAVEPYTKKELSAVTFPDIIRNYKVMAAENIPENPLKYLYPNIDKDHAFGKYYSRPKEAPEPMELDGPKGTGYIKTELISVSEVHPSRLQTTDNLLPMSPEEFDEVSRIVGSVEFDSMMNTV
Summary of the method: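 MDA-MB-231 cells were allowed to adhere overnight, then serum-starved. They were pretreated 2 h with 2.5-5 µM compound or DMSO and stimulated with IFN-γ (50 ng/mL). Cells were harvested after 30 min and immunoblotted for P-STAT1(Y701) and T-STAT1.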

[9] = Tmax in Sprague-Dawley rat plasma at 1 mg/kg, iv measured after 24 hrs by UPLC analysis; type: ADME, organism-based
Summary of the method: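 Rats dosed i.v. or p.o. Plasma concentrations followed from 2 min to 24 h after dosing. The bioanalytical method was validated to FDA guidelines for selectivity, linearity, LLOQ, accuracy, precision, recovery, matrix effect and stability.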

Epidermal growth factor receptor (Homo sapiens), sequence (P00533 whole entry): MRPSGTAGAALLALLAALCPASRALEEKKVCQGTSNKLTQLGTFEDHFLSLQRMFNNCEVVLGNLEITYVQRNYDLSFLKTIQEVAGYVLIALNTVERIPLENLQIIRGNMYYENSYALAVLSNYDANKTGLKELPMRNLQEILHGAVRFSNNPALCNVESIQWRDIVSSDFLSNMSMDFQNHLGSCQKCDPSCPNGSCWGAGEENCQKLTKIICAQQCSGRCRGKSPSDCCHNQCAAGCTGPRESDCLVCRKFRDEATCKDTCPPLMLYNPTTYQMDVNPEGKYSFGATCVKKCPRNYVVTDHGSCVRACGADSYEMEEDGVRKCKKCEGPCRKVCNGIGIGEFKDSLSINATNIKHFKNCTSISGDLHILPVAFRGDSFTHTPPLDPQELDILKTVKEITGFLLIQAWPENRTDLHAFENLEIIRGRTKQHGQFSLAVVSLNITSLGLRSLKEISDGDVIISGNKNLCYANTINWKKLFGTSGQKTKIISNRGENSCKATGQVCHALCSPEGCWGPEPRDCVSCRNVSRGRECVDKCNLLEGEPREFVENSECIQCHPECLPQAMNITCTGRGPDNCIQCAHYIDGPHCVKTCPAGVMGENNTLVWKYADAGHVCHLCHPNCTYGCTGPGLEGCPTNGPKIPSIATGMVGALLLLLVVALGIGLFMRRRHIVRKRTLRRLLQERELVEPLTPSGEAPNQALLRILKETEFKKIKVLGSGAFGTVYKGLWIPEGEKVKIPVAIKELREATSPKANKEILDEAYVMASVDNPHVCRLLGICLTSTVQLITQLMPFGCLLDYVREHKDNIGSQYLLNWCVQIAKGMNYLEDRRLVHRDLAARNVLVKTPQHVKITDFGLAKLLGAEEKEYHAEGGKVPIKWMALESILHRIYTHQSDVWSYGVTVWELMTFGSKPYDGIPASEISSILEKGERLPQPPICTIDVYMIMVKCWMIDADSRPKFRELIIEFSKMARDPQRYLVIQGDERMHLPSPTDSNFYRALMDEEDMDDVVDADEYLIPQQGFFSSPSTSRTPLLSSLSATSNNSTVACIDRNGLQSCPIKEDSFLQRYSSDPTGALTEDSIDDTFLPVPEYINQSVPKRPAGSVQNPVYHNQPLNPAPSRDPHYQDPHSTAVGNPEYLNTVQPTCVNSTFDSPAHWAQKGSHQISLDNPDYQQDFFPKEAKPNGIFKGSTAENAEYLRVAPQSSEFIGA

## NS(=O)(=O)c1cccc2c1C(=O)C=C(Nc1ccccc1N1CCNCC1)C2=O
[1]
  Ratio IC50: 184
[2]
  AUC(0-inf): 889 ng·h/mL
MDA-MB-231 [3]
  Activity: Active
[4]
  inhibition: inactive
[5]
  MRT inf: 2.25 h
[6]
  inhibition: inactive
MDA-MB-231 [7]
  Activity: Active
[8]
  inhibition: inactive
[9]
  Tmax: 1.98 min
